MrgX1 PAM: positive allosteric modulators of MrgX1, primary screen, HEK293 cells, Fluo-4 calcium flux; Mas-related G-protein coupled receptor member X1 (Homo sapiens), Q96LB2; FDSS; hits give high values; B-score at 10 µM; hit rate 0.63% among 310,000; AID 588675, 2011;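 active = plate-corrected calcium response at least 3 library SD above typical, normal starting fluorescence, not activating the receptor alone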;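 note: compound read alongside a low EC10 to EC30 dose of BAM8-22 agonist; peak minus trough fluorescence over baseline measured at the second addition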
Target sequence (Q96LB2 whole entry, looked up): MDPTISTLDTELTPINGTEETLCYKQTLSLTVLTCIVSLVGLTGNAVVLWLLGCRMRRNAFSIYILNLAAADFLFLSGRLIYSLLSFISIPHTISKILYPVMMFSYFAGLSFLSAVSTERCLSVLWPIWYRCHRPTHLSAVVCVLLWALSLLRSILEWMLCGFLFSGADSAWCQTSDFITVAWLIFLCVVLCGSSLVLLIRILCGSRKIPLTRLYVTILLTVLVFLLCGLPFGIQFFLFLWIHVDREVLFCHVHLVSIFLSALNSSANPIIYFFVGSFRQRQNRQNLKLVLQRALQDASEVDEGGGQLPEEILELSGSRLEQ
RGS4 inh: RGS4 inhibitors, primary screen, cell-based, HEK293 M3R inducible RGS4, calcium flux | Regulator of G-protein signaling 4 (Homo sapiens), P49798 | Fluo-4 calcium flux; hits give high values; triggered by carbachol at its EC20 | B-score at 10 µM | hit rate 0.45% among 310,000;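 active = B-score, a plate-corrected calcium signal, over three deviations above library mean, with baseline fluorescence within five deviations of library mean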;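 note: RGS4 expression induced by doxycycline in cells with stable M3 receptor; B-score is computed from the integrated fluorescence ratio over baseline after carbachol; higher B-score means a larger calcium signal and so more RGS4 inhibition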
Target sequence (P49798 whole entry, looked up): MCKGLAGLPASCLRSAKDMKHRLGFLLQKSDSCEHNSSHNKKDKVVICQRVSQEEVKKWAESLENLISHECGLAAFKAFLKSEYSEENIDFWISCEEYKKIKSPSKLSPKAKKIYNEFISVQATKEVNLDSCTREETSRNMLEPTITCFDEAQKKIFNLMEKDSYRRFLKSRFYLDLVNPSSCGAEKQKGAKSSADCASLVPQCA
MrgX1 antagonist: antagonists of human MrgX1 receptor, primary screen, HEK293 cells, Fluo-4 calcium flux; BAM8-22 antagonism; hits give low values; B-score at 10 µM; hit rate 1.3% among 310,000; AID 588676, 2011;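 active = calcium-response B-score plate-corrected more than 3 library SD below zero, starting fluorescence within 5 deviations, no agonist response on first addition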;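 note: peak minus trough fluorescence over baseline after final BAM8-22 challenge near maximal dose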
MrgX1 agonist: agonists of human MrgX1 receptor, primary screen, HEK293 cells, Fluo-4 calcium flux. Mas-related G-protein coupled receptor member X1 (Homo sapiens), Q96LB2. AID 588627, 2011. hit rate 0.44% among 310,000. B-score at 10 µM. Fluo-4 calcium fluorescence, agonist mode; hits give high values;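 active = calcium response B-score plate-corrected fluorescence ratio at least 3 library SD, with starting fluorescence B-score inside 5 SD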
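Material: HEK293 cells stably expressing human MrgX1 receptor | Quantity: 15,000 cells per well | Times: Cells plated overnight, dye loaded 0.5 h 37 °C, 0.5 h room temperature | Measured by: Kinetic Fluo-4 NW fluorescence of intracellular calcium | Control set: Positive and negative controls per plate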
RGS4 act: RGS4 potentiators or activators, primary screen, cell-based, HEK293 M3R inducible RGS4, calcium flux. carbachol calcium flux Fluo4; hits give low values. B-score at 10 µM. hit rate 0.92% among 310,000;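 active = B-score of the integrated calcium signal more than 4 SD below the library mean, with starting fluorescence not abnormally high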;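 note: negative B-score means reduced calcium response which marks RGS4 activation or potentiation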
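Assay system: HEK293 FlpIn-TREx cells, stable M3R, doxycycline-inducible RGS4 / Probe or stimulus: carbachol, ECmax concentration / Times: overnight RGS4 induction, 30 min dye load 37 °C, 20 min compound RT / Signal: kinetic calcium fluorescence imaging with Fluo4-AM dye, 2 µM / Measure: Agonist-evoked peak-minus-minimum fluorescence over baseline, integrated ratio, B score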
MrgX1 ag confirm: MrgX1 receptor agonists, duplicate retest, confirmation, HEK293 cells, Fluo-4 calcium flux | activation, % at 10 µM | shares compounds with MrgX1 agonist | hit rate 78% among 600 | Fluo-4 calcium fluorescence, FDSS;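 active = calcium signal rise, corrected for plate position, at least 3 library SD high, with starting brightness within 5 such deviations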
HEK293 Ca flux: nonspecific calcium signal in parental HEK293, confirmation, counter-screen for MrgX1 antagonist project, parental HEK293 cells, Fluo-4 calcium flux | shares compounds with MrgX1 antagonist | Fluo-4 calcium fluorescence, FDSS | fluorescence ratio F(max-min)/F0 at 10 µM | hit rate 2% among 4,000;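 active = duplicate-averaged calcium fluorescence ratio at least three times the standard deviation of buffer wells, a nonspecific response in parental cells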
HEK293 Ca counter: calcium response in parental HEK293 cells, primary screen, counter-screen for MrgX1 allosteric activator project, cell-based, Fluo-4 calcium flux, duplicate | shares compounds with MrgX1 antagonist | Fluo-4 fluorescence ratio; hits give high values | fluorescence ratio F(max-min)/F0 at 10 µM | hit rate 0.4% among 4,000 | AID 624114, 2012;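 active = calcium fluorescence ratio, averaged over duplicates, at least 3 SD of the buffer-well ratio, meaning a nonspecific response in receptor-free cells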;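 note: untransfected parental HEK293 lacking MrgX1 used as counterscreen for MrgX1 allosteric activators; fluorescence change taken during the second addition on a kinetic imager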
HEK293 Ca cntr2: calcium response in parental HEK293 cells, primary screen, counter-screen for MrgX1 agonist project, cell-based, Fluo-4 calcium flux, duplicate, agonist mode. AID 624115, 2012. hit rate 8.7% among 4,000. shares compounds with MrgX1 antagonist. fluorescence ratio F(max-min)/F0 at 10 µM. Fluo-4 calcium fluorescence (FDSS); hits give high values;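 active = calcium fluorescence ratio at least three times the spread of buffer wells, meaning a non-specific response in parental cells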
* hit, by the source's call; i = inactive; · = no result shown. Shown are actives, neighbours in structure and some others; about 3.5% of the full set was active somewhere.

SMILES	MrgX1 PAM	RGS4 inh	MrgX1 antagonist	MrgX1 agonist	RGS4 act	MrgX1 ag confirm	HEK293 Ca flux	HEK293 Ca counter	HEK293 Ca cntr2
O=C(CCC(=O)OCC(=O)c1ccc(-c2ccccc2)cc1)Nc1cccc2cccnc12	i	i	i	i	i	·	·	·	·
OCCNCCCCOc1ccc(OCc2ccccc2)cc1	i	i	i	i	i	·	·	·	·
O=C(Nc1ccccc1Cl)C1C2CCC3C(CCC21)C3(Cl)Cl (stereo not drawn)	i	i	i	i	i	·	·	·	·
CCOc1cc(CN2CCC(n3nccc3NC(=O)C3CC3)CC2)ccc1O	i	i	i	i	i	·	·	·	·
C=C(C)Cn1c(-c2ccccc2)nc2ccccc21	i	i	i	31*	i	131%*	i	i	i
Cc1ccc(-c2cc(NC(=O)CCl)n(-c3ccccc3)n2)cc1	i	i	i	35*	i	150%*	i	i	i
Cc1ccc(N(C(=O)c2csnn2)C(C(=O)NC2CCCCC2)c2cccnc2)cc1 (stereo not drawn)	i	i	i	i	i	·	·	·	·
COC(=O)CC1=C(C(=O)OC)C(c2ccc3c(c2Cl)OCO3)C(C#N)=C(N)O1 (stereo not drawn)	i	i	i	41*	i	172%*	i	i	i
CCOc1ccccc1/C=N/OCC(=O)NCc1ccc(F)cc1	i	i	i	i	i	·	·	·	·
O=C(Nc1cccc(-c2csc(Nc3cccc(C(F)(F)F)c3)n2)c1)c1ccccc1	i	i	i	i	i	·	·	·	·
CCOc1ccc(N(C(=O)c2snc(C(N)=O)c2N)C(C(=O)NC2CCCC2)c2ccncc2)cc1 (stereo not drawn)	i	i	i	i	i	·	·	·	·
Cc1ccc2c(c1)/C(=N/OC(=O)c1ccc(F)cc1)CCS2	i	i	i	i	i	·	·	·	·
Cc1cc(C)cc(NC(=O)Nc2ccc(N3CCCCC3)cc2)c1	i	i	i	30*	i	i	i	i	i
O=C(OCc1ccc(F)cc1)c1ccc2c(c1)-c1ccccc1C2=O	i	i	i	i	i	·	·	·	·
O=C(Nc1ccccc1)Nc1ccc2ccccc2c1	i	i	i	34*	i	i	i	i	i
Cc1nn2cc(-c3ccc(Cl)cc3)cnc2c1Cl	i	i	i	i	i	·	·	·	·
N#CC1=C(N)Oc2cc(N)ccc2C1c1ccccc1Cl (stereo not drawn)	i	i	i	29*	i	i	i	i	i
Cc1c(C(O)CN2CCN(Cc3ccc4c(c3)OCO4)CC2)c2ccccc2n1C (stereo not drawn)	i	i	i	33*	i	i	i	i	i
O=C(NNc1c([N+](=O)[O-])cc(C(F)(F)F)cc1[N+](=O)[O-])c1ccco1	i	i	i	i	i	·	·	·	·
Cc1ccc(S(=O)(=O)Nc2ccc3c(c2)nc2n3CCN(Cc3ccccc3)C2)cc1	i	i	i	34*	i	i	i	i	i
COc1ccc(N=Cc2c(O)c3ccccc3n2C(C)=O)cc1	i	i	i	62*	i	583%*	i	i	110*
FC(F)(F)c1cccc(N2CCN(C3CC4CCC3C4)CC2)c1 (stereo not drawn)	i	i	i	i	i	·	·	·	·
Cn1c(SCC(=O)O)nnc1-c1ccc2ncccc2c1	i	i	i	i	i	·	·	·	·
O=C(CSc1ncnc2c1cnn2-c1cccc(Cl)c1)NCC1CCCO1 (stereo not drawn)	i	i	i	i	i	·	·	·	·
O=C(NCc1ccccc1)c1cccc(COc2ccc(Cl)cc2)c1	i	i	i	i	i	·	·	·	·
SMILES	MrgX1 PAM	RGS4 inh	MrgX1 antagonist	MrgX1 agonist	RGS4 act	MrgX1 ag confirm	HEK293 Ca flux	HEK293 Ca counter	HEK293 Ca cntr2
CC1(C)O[C@@H]1COc1c2ccoc2cc2oc(=O)ccc12	i	i	i	i	i	·	·	·	·
O=S(=O)(c1ccccc1)N1N=C(c2ccc(O)cc2)CC1c1ccco1 (stereo not drawn)	i	i	i	i	i	·	·	·	·
Cc1cccc(OCC(=O)Nc2cccc(-c3nnc(-c4ccccc4)o3)c2)c1C	i	i	i	i	i	·	·	·	·
NC1=NC2=C(CCCC2)C2(CCCCC2)S1	i	i	i	32*	i	160%*	i	i	i
C/C(=N\Nc1ncnc2sc(C)c(C)c12)c1ccccn1	i	i	i	72*	i	499%*	0.46*	i	101*
CCN(CC#CCC1(O)c2ccccc2-c2ccccc21)CCO	i	i	i	i	i	·	·	·	·
Cc1cc(C)nc(/N=C(\N)Nc2ccc(CC(=O)OC(C)C)cc2)n1	i	i	i	143*	i	424%*	i	i	90*
CCOc1ccc(N(CC(=O)Nc2cc(OC)cc(OC)c2)S(=O)(=O)c2c(C)[nH]c(=O)[nH]c2=O)cc1	i	i	i	i	i	·	·	·	·
CCn1c(=O)c(C(=O)NNC(=O)c2ccccc2Cl)c(O)c2ccccc21	i	i	i	105*	i	322%*	i	i	78*
CCCCC(=O)NC(=S)NNC(=O)c1ccc(OC)cc1	i	i	i	98*	i	578%*	i	i	97*
Cc1cc(N2CCN(c3ccccc3)CC2)nc(N)n1	i	i	i	43*	i	252%*	i	i	i
O=Cc1nc(-c2ccc(Cl)cc2)n2ccccc12	i	i	i	i	i	·	·	·	·
N[C@@H](Cc1c[nH]c2ccc(O)cc12)C(=O)O	i	·	i	32*	·	i	i	i	i
COc1ccc(OCc2cc(C(=O)NC(C)c3csc(C)n3)no2)c(Cl)c1 (stereo not drawn)	i	i	i	i	i	·	·	·	·
O=C(c1ccc([N+](=O)[O-])cc1)N(Cc1ccc(Br)cc1)N1C(=O)CCCC1=O	i	i	i	71*	i	521%*	i	i	96*
O=C(Cn1nc(Cl)nc1Cl)c1ccc2c(c1)OCCO2	i	i	i	53*	i	194%*	i	i	i
